This passage reports outcome and inhibition results from PubChem BioAssay.

Values without a mark were called inactive. Active and inactive are the calls of the source.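 Rule for the calls, unless noted: active = a full or partial loss of lipid-probe fluorescence in the fish gall bladder, intestine or both, judged by eye; inactive = no fluorescence loss, or compound toxic to the fish.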

The nature of the first assay: inhibitors of larval lipid processing in zebrafish, primary screen, whole organism, PED6 fluorescence, gall bladder and intestine (AID 686).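 Note: larvae 5 to 7 days old with five fish per well; signal comes from phospholipase A2 cleavage of quenched PED6 carried via bile; overnight exposure to compound and PED6 before scoring.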 Particulars: Zebrafish larvae PED6 lipid processing, fluorescence scoring; screened at 20 µM (by protocol). In a few lines:
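system = live zebrafish larvae aged 5-7 days, whole organism | probe or stimulus = ingested quenched lipid PED6 at 100 nM | doses = 20 µM single dose | timing = overnight exposure | detection = fluorescence microscopy with visual scoring of gall bladder and intestine | read-out = visual per-well fluorescence inhibition score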
With `COc1cccc(C(=O)OC2CCCN(C)C2)c1` (stereo not given), the compound was classed as inactive.
The same measure, in the same setting: the entry for `FC(F)(F)c1cccc(N2CCc3cn[nH]c32)c1` is “inactive”; for `Cc1cc(=O)oc(C)c1C(=O)NCCC1=CCCCC1` it is “inactive”.
Consider `COCCNC(=O)C(C#N)c1nc2ccccc2nc1N1CCN(Cc2ccc3c(c2)OCO3)CC1` (stereo not given), for which the compound was called inactive.
For `Cc1cc(CC(=O)O)c(C)cc1CC(=O)O`, the result was inactive.
For `Nc1nc2n(n1)C(c1cccs1)CC(c1ccc(F)cc1)N2` (stereo not given), the call was inactive.
The same measure, in the same setting: the entry for `CCOC(=O)C1=Nc2ccccc2C1=[N+]=[N-]` is “inactive”; for `CCc1nc2c(sc3nc(N4CCOCC4)c4c(c32)CC(C)(C)OC4)c(=O)o1` it is “inactive”.
Still for that read-out and setting: the entry for `CC(=O)/C(C#N)=C1\NC(=O)C(Cc2ccccc2Cl)S1` (stereo not given) is “inactive”; for `COC(=O)/C=c1/s/c(=C(\C#N)C(=O)NCc2ccco2)n(-c2ccccc2)c1=O` it is “inactive”; for `O=C(NCCCN1CCOCC1)C1(c2ccccc2)CCOCC1` it is “inactive”.
`CCN(CC)CCN1C(=O)C(=O)/C(=C(/O)c2c(C)[nH]c(C(=O)OC)c2C)C1c1ccccc1` (stereo not given): the compound was classed as inactive.
`Cc1ccc(S(=O)(=O)c2cc3c(=O)n4cccc(C)c4nc3n(CC3CCCO3)c2=N)cc1` (stereo not given): the result was inactive.
Take `COC(=O)C(NC(=O)c1ccco1)(Nc1nc(C)cs1)C(F)(F)F` (stereo not given): the outcome was inactive.
Turning to `CC(=O)C1=C(O)C(=O)N(c2ccc(Br)cn2)C1c1ccccc1F` (stereo not given), the compound was classed as inactive.
Turning to `Cc1ccc(S(=O)(=O)N(CC(O)CN2CCOCC2)c2cc(Cl)ccc2Cl)cc1` (stereo not given), the compound was called inactive.
Turning to `CCNC(=O)COn1c(SCC(=O)NCC)nc2ccccc2c1=O`, the compound was classed as inactive.
In the case of `CCCOc1cccc(C2/C(=C(/O)c3ccc(F)cc3)C(=O)C(=O)N2CCN(C)C)c1` (stereo not given), the outcome was inactive.
Same read-out and setting: then `Cc1ccc(N(CN2C(=O)C3CC=CCC3C2=O)C(=O)c2ccco2)cc1Cl` (stereo not given), with “inactive”; and `O=c1[nH]cnc2c1cnn2Cc1ccccc1`, with “inactive”.
Still for that read-out and setting: then `COC(=O)C(NC(C)=O)(Nc1ccc(Br)cn1)C(F)(F)F` (stereo not given), with “inactive”; and `COC(=O)/C=c1/s/c(=C(/C#N)C(=O)N2CCCCC2)n(-c2ccccc2)c1=O`, with “inactive”.
Same read-out and setting: the entry for `O=c1c2sc3nc(N4CCOCC4)c4c(c3c2ncn1Cc1ccco1)CCCC4` is “inactive”.
As for `COc1ccc(CC(=O)n2c(CC#N)nc3ccccc32)cc1OC`, the result was inactive.
The same measure, in the same setting: then `CCN(CC)CCN1C(=O)C(O)=C(C(=O)c2cc3ccccc3o2)C1c1cccnc1` (stereo not given), with “inactive”; and `COc1ccc(CSc2nnc3n(C)c(=O)c4c5c(sc4n23)CCCC5)cc1`, with “inactive”.
In the case of `CC(NC(=O)Nc1cccnc1)(C(F)(F)F)C(F)(F)F`, the compound was classed as inactive.
For `CCOC(=O)CSc1nnc(C)c(=O)[nH]1`, the compound was called inactive.
In the case of `O=S(=O)(/C=C/c1ccccc1)Nc1ccc2c(c1)OCO2`, the call was inactive.
As for `Cn1c(=O)c2c3c(sc2n2c(SCC(=O)c4ccccc4)nnc12)COC(C)(C)C3`, the compound was classed as inactive.
As for `COc1cccc(C2C(C(=O)c3sc(C)nc3C)=C(O)C(=O)N2CCN2CCOCC2)c1OC` (stereo not given), the outcome was inactive.
As to `NC(=O)C1CCN(C2OC(=O)c3ccccc32)CC1` (stereo not given), the result was inactive.
As to `CCCCOC(=O)c1[nH]c(C)c(C(=O)OC)c1C`, the compound was called inactive.
The same measure, in the same setting: the entry for `CCSc1nnc(NC(=O)C(C)(C(F)(F)F)C(F)(F)F)s1` is “inactive”; for `Cc1ccc(N2C(=O)CC3(CC4C=CC3C4)C2=O)cc1` (stereo not given) it is “inactive”.
Consider `Cn1c(NCC(O)c2ccccc2)nc2c1c(=O)n(Cc1ccc(Cl)cc1)c(=O)n2C` (stereo not given), for which the compound was classed as inactive.
On to `N#Cc1nc(-c2ccc(F)cc2)oc1N1CCCC1`, for which the result was inactive.
In the case of `COC(=O)/C(C#N)=C1/SC=C(C)N1c1ccccc1`, the outcome was inactive.
Same read-out and setting: the entry for `COc1ccc2nc(/N=C(\N)NC(=O)C(C)(C)C)nc(C)c2c1` is “inactive; toxic”.
The same measure, in the same setting: then `O=C(NCCCNCc1ccccc1)/C(=N\O)c1ccccc1`, with “inactive”.

A further assay is described as follows: loss of swimming-algae plug formation – whole organism, Chlamydomonas reinhardtii, WT vs cilia-less mutant, absorbance, 96-well, primary screen (AID 463189;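 active = inhibition at or above 50% relative to wild type and mutant plate controls; inactive = inhibition below 50%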;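 note: 0% = wild type cc124 cells in DMSO and 100% = ciliumless bld1 mutant cells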). Particulars: Chlamydomonas reinhardtii gravitaxis, OD600 absorbance, 2 days; at 10 µM; hits give high values.
What is called inhibition is the relative decrease from the control value, in per cent. In the case of `COc1cccc(C(=O)OC2CCCN(C)C2)c1` (stereo not given), the inhibition is 0.435%.
Take `FC(F)(F)c1cccc(N2CCc3cn[nH]c32)c1`: the inhibition was -4.32%.
The same measure, in the same setting: the figure for `Cc1cc(=O)oc(C)c1C(=O)NCCC1=CCCCC1` is -3.01%; for `COCCNC(=O)C(C#N)c1nc2ccccc2nc1N1CCN(Cc2ccc3c(c2)OCO3)CC1` (stereo not given) it is 4.28%; for `Cc1cc(CC(=O)O)c(C)cc1CC(=O)O` it is -5.83%.
Regarding `Nc1nc2n(n1)C(c1cccs1)CC(c1ccc(F)cc1)N2` (stereo not given), the inhibition was 0.994%.
For the compound `CCOC(=O)C1=Nc2ccccc2C1=[N+]=[N-]`, the inhibition is 152% (active).
Consider `CCc1nc2c(sc3nc(N4CCOCC4)c4c(c32)CC(C)(C)OC4)c(=O)o1`, for which the inhibition is -8.15%.
Turning to `CC(=O)/C(C#N)=C1\NC(=O)C(Cc2ccccc2Cl)S1` (stereo not given), the inhibition was 4.47%.
For the compound `COC(=O)/C=c1/s/c(=C(\C#N)C(=O)NCc2ccco2)n(-c2ccccc2)c1=O`, the inhibition is 45.7%.
On to `O=C(NCCCN1CCOCC1)C1(c2ccccc2)CCOCC1`, for which the inhibition was 19.5%.
For `CCN(CC)CCN1C(=O)C(=O)/C(=C(/O)c2c(C)[nH]c(C(=O)OC)c2C)C1c1ccccc1` (stereo not given), the inhibition is 13.3%.
With `Cc1ccc(S(=O)(=O)c2cc3c(=O)n4cccc(C)c4nc3n(CC3CCCO3)c2=N)cc1` (stereo not given), the inhibition was -6.46%.
As to `COC(=O)C(NC(=O)c1ccco1)(Nc1nc(C)cs1)C(F)(F)F` (stereo not given), the inhibition is 14.1%.
On to `CC(=O)C1=C(O)C(=O)N(c2ccc(Br)cn2)C1c1ccccc1F` (stereo not given), for which the inhibition was 1.29%.
On to `Cc1ccc(S(=O)(=O)N(CC(O)CN2CCOCC2)c2cc(Cl)ccc2Cl)cc1` (stereo not given), for which the inhibition was -2.19%.
Consider `CCNC(=O)COn1c(SCC(=O)NCC)nc2ccccc2c1=O`, for which the inhibition was -4.94%.
Regarding `CCCOc1cccc(C2/C(=C(/O)c3ccc(F)cc3)C(=O)C(=O)N2CCN(C)C)c1` (stereo not given), the inhibition was 12.9%.
The same measure, in the same setting: then `Cc1ccc(N(CN2C(=O)C3CC=CCC3C2=O)C(=O)c2ccco2)cc1Cl` (stereo not given), with 30.1%; and `O=c1[nH]cnc2c1cnn2Cc1ccccc1`, with -9.15%.
Consider `COC(=O)C(NC(C)=O)(Nc1ccc(Br)cn1)C(F)(F)F` (stereo not given), for which the inhibition was 4.13%.
With `COC(=O)/C=c1/s/c(=C(/C#N)C(=O)N2CCCCC2)n(-c2ccccc2)c1=O`, the inhibition is 15.4%.
In the case of `O=c1c2sc3nc(N4CCOCC4)c4c(c3c2ncn1Cc1ccco1)CCCC4`, the inhibition was 30%.
The same measure, in the same setting: then `COc1ccc(CC(=O)n2c(CC#N)nc3ccccc32)cc1OC`, with 9.22%; and `CCN(CC)CCN1C(=O)C(O)=C(C(=O)c2cc3ccccc3o2)C1c1cccnc1` (stereo not given), with -8.96%; and `COc1ccc(CSc2nnc3n(C)c(=O)c4c5c(sc4n23)CCCC5)cc1`, with 1.97%.
With `CC(NC(=O)Nc1cccnc1)(C(F)(F)F)C(F)(F)F`, the inhibition is 0.542%.
With `CCOC(=O)CSc1nnc(C)c(=O)[nH]1`, the inhibition is -3.91%.
With `O=S(=O)(/C=C/c1ccccc1)Nc1ccc2c(c1)OCO2`, the inhibition is 4.72%.
Same read-out and setting: the figure for `Cn1c(=O)c2c3c(sc2n2c(SCC(=O)c4ccccc4)nnc12)COC(C)(C)C3` is 35.1%; for `COc1cccc(C2C(C(=O)c3sc(C)nc3C)=C(O)C(=O)N2CCN2CCOCC2)c1OC` (stereo not given) it is 4.67%; for `NC(=O)C1CCN(C2OC(=O)c3ccccc32)CC1` (stereo not given) it is 33.2%.
Still for that read-out and setting: the figure for `CCCCOC(=O)c1[nH]c(C)c(C(=O)OC)c1C` is 90.5% (active); for `CCSc1nnc(NC(=O)C(C)(C(F)(F)F)C(F)(F)F)s1` it is 2.14%; for `Cc1ccc(N2C(=O)CC3(CC4C=CC3C4)C2=O)cc1` (stereo not given) it is -4.98%.
Regarding `Cn1c(NCC(O)c2ccccc2)nc2c1c(=O)n(Cc1ccc(Cl)cc1)c(=O)n2C` (stereo not given), the inhibition was 8.04%.
As for `N#Cc1nc(-c2ccc(F)cc2)oc1N1CCCC1`, the inhibition was -3.17%.
With `COC(=O)/C(C#N)=C1/SC=C(C)N1c1ccccc1`, the inhibition is -8.28%.
As to `COc1ccc2nc(/N=C(\N)NC(=O)C(C)(C)C)nc(C)c2c1`, the inhibition was 2.17%.
Take `O=C(NCCCNCc1ccccc1)/C(=N\O)c1ccccc1`: the inhibition is 7.18%.
